Experimental data reported in ChEMBL document CHEMBL3352606, “Oligo-β-(1 → 3)-glucans: impact of thio-bridges on immunostimulating activities and the development of cancer stem cells” (J Med Chem, 2014).
Calls of active or inactive are those of the source. The calls are words filed in the database; no cut-off is given here.

What was measured:
Mus musculus [1] = species: Mus musculus; assay: Immunostimulation activity in BALB/c mouse assessed as influx of peritoneal macrophages measured 1 to 3 days post compound injection; assay type: functional, organism-based
ZR-75-1 [2] = assay: Downregulation of CDC42 expression in human ZR-75-1 cells at by RT-PCR analysis; assay type: functional, cell-based
Method in brief: (§1)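 Total RNA was Trizol-extracted from control and treated cells (ZR-75-1 or Detroit 573; 10% heat-inactivated FCS, 37 °C, 5% CO2). 200 ng was taken through one-step RT-PCR: 30 min at 50 °C, 2 min at 95 °C, then 25 cycles with gene-specific annealing and extension. Products were run on 1.0% agarose, normalised to β-actin and quantified by densitometry. Three independent experiments, Student's t test.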

[3] = Downregulation of NF-kappaB expression in human Detroit 573 cells at by RT-PCR analysis; assay type: ADME, cell-based; method in brief: as §1
[4] = Upregulation of PKC expression in human Detroit 573 cells at by RT-PCR analysis; assay type: ADME, cell-based; method in brief: as §1
Mus musculus [5] = species: Mus musculus; assay: Immunostimulation activity in BALB/c mouse assessed as stimulation of monocytes measured […] post compound injection in presence of polymyxin B; assay type: functional, organism-based
Method in brief: (§2)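 This is the HEMA-particle phagocytosis assay repeated with 10 μg/mL polymyxin B added to the samples. Peritoneal cells (1 × 10^7, RPMI-1640 with 5% FCS) and heparinised orbital-plexus blood were taken from mice injected with oligosaccharides 1 or 4 days before. Cells were Giemsa-stained, and those carrying ≥3 particles were scored positive.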

Mus musculus [6] = species: Mus musculus; assay: Immunostimulation activity in BALB/c mouse assessed as stimulation of monocytes measured […] post compound injection; assay type: functional, organism-based
Method in brief: (§3)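 Mice were injected with oligosaccharides 1 or 4 days before. Peritoneal macrophages (1 × 10^7, in RPMI-1640 with 5% FCS) were incubated with HEMA particles, Giemsa-stained and differentially counted; cells with ≥3 particles were scored positive. Peripheral blood was scored the same way, using one heparinised drop from the orbital plexus. Mean of three experiments ± SD.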

Mus musculus [7] = species: Mus musculus; assay: Immunostimulation activity in BALB/c mouse assessed as stimulation of […] neutrophils measured […] post compound injection; assay type: functional, organism-based; method in brief: as §3
Mus musculus [8] = species: Mus musculus; assay: Immunostimulation activity in BALB/c mouse assessed as stimulation of peritoneal macrophages measured […] in presence of polymyxin B; assay type: functional, organism-based; method in brief: as §2
Mus musculus [9] = assay: Immunostimulation activity in BALB/c mouse assessed as production of TNF-alpha in peripheral blood at 100 ug, ip by EIA; assay type: functional, organism-based
Method in brief: (§4)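 BALB/c mice received 100 μg oligosaccharide i.p., or PBS. Mice were sacrificed at intervals and serum was stored at −80 °C for ≤1 week. IL-1β and TNF-α were measured by ELISA at 450 nm with 570 nm correction, against a standard curve run with each assay (linear regression). Mean of three experiments ± SD.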

Mus musculus [10] = species: Mus musculus; assay: Immunostimulation activity in BALB/c mouse assessed as stimulation of […] neutrophils measured […] in presence of polymyxin B; assay type: functional, organism-based; method in brief: as §2
Mus musculus [11] = assay: Immunostimulation activity in BALB/c mouse assessed as production of IL-2 in conA-stimulated splenocytes at 100 ug, ip by EIA; assay type: functional, organism-based
Method in brief: (§5)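 Purified spleen cells (2 × 10^6/mL in RPMI 1640 with 5% FCS) were cultured for 72 h at 37 °C, 5% CO2; 1 μg Concanavalin A was added to positive-control wells. Supernatants were filtered at 0.45 μm and IL-2 was measured by mouse IL-2 ELISA kit. Mean of three experiments ± SD; PBS-injected mice served as controls.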

ZR-75-1 [12] = assay: Upregulation of PKC expression in human ZR-75-1 cells at by RT-PCR analysis; assay type: functional, cell-based; method in brief: as §1
Mus musculus [13] = assay: Immunostimulation activity in BALB/c mouse assessed as production of […] in peripheral blood at 100 ug, ip by EIA; assay type: functional, organism-based; method in brief: as §4
Mus musculus [14] = species: Mus musculus; assay: Immunostimulation activity in BALB/c mouse assessed as production of IL-2 in splenocytes measured 1 to 3 days post compound injection; assay type: functional, organism-based; method in brief: as §5
ZR-75-1 [15] = assay: Effect on CDC25 expression in human ZR-75-1 cells at by RT-PCR analysis; assay type: functional, cell-based; method in brief: as §1
Mus musculus [16] = species: Mus musculus; assay: Immunostimulation activity in BALB/c mouse assessed as stimulation of peritoneal macrophages measured […] post compound injection; assay type: functional, organism-based; method in brief: as §3
[17] = Downregulation of CDC25 expression in human Detroit 573 cells at by RT-PCR analysis; assay type: ADME, cell-based; method in brief: as §1
ZR-75-1 [18] = assay: Upregulation of NF-kappaB expression in human ZR-75-1 cells at by RT-PCR analysis; assay type: functional, cell-based; method in brief: as §1
[19] = Upregulation of CDC42 expression in human Detroit 573 cells at by RT-PCR analysis; assay type: ADME, cell-based; method in brief: as §1

OC[C@H]1O[C@@H](O[C@@H]2[C@@H](O)[C@H](O[C@@H]3[C@@H](O)[C@H](S[C@H]4[C@H](O)[C@@H](CO)OC(O)[C@@H]4O)O[C@H](CO)[C@H]3O)O[C@H](CO)[C@H]2O)[C@H](O)[C@@H](O)[C@@H]1O (stereo partly specified)
Activity (Mus musculus [1]): Active | Activity (ZR-75-1 [2]): Active | Activity [3]: Non-toxic | Activity [4]: Toxic | Activity (Mus musculus [5]): Active | Activity (Mus musculus [6]): Active | Activity (Mus musculus [7]): Active | Activity (Mus musculus [8]): Active | Activity (Mus musculus [9]): Active | Activity (Mus musculus [10]): Active | Activity (Mus musculus [11]): Active | Activity (ZR-75-1 [12]): Active | Activity (Mus musculus [13]): Active | Activity (Mus musculus [14]): Active | Activity (ZR-75-1 [15]): inactive | Activity (Mus musculus [16]): Active | Activity [17]: Non-toxic

OC[C@H]1O[C@@H](O[C@@H]2[C@@H](O)[C@H](S[C@@H]3[C@@H](O)[C@H](O)O[C@H](CO)[C@H]3O)O[C@H](CO)[C@H]2O)[C@H](O)[C@@H](O)[C@@H]1O
Activity (Mus musculus [1]): Active | Activity [3]: Non-toxic | Activity [4]: Toxic | Activity (Mus musculus [5]): Active | Activity (Mus musculus [6]): Active | Activity (Mus musculus [7]): Active | Activity (Mus musculus [8]): Active | Activity (Mus musculus [9]): Active | Activity (ZR-75-1 [18]): Active | Activity (Mus musculus [10]): Active | Activity (Mus musculus [11]): Active | Activity (ZR-75-1 [12]): Active | Activity (Mus musculus [13]): Active | Activity (Mus musculus [14]): Active | Activity (ZR-75-1 [15]): inactive | Activity (Mus musculus [16]): Active | Activity [17]: Non-toxic

OC[C@H]1O[C@@H](O[C@@H]2[C@@H](O)[C@H](S[C@@H]3[C@@H](O)[C@H](S[C@H]4[C@H](O)[C@@H](CO)OC(O)[C@@H]4O)O[C@H](CO)[C@H]3O)O[C@H](CO)[C@H]2O)[C@H](O)[C@@H](O)[C@@H]1O (stereo partly specified)
Activity (Mus musculus [1]): Active | Activity [3]: Toxic | Activity [4]: Toxic | Activity [19]: Non-toxic | Activity (Mus musculus [5]): Active | Activity (Mus musculus [6]): Active | Activity (Mus musculus [7]): Active | Activity (Mus musculus [8]): Active | Activity (Mus musculus [9]): Active | Activity (Mus musculus [10]): Active | Activity (Mus musculus [11]): Active | Activity (ZR-75-1 [12]): Active | Activity (Mus musculus [13]): Active | Activity (Mus musculus [14]): Active | Activity (Mus musculus [16]): Active

OC[C@H]1O[C@@H](S[C@@H]2[C@@H](O)[C@H](S[C@H]3[C@H](O)[C@@H](CO)OC(O)[C@@H]3O)O[C@H](CO)[C@H]2O)[C@H](O)[C@@H](O)[C@@H]1O (stereo partly specified)
Activity (Mus musculus [1]): Active | Activity [4]: Toxic | Activity [19]: Non-toxic | Activity (Mus musculus [5]): Active | Activity (Mus musculus [6]): Active | Activity (Mus musculus [7]): Active | Activity (Mus musculus [8]): Active | Activity (Mus musculus [10]): Active | Activity (ZR-75-1 [12]): Active | Activity (ZR-75-1 [15]): inactive | Activity (Mus musculus [16]): Active | Activity [17]: Non-toxic
